Test results taken from ChEMBL document CHEMBL3297742, “Tetrahydronaphthyridine and dihydronaphthyridinone ethers as positive allosteric modulators of the metabotropic glutamate receptor 5 (mGlu₅)” (J Med Chem, 2014).

Legend:
[1] = target: T1, Metabotropic glutamate receptor 5 (Rattus norvegicus, UniProt P31424); assay: Positive allosteric modulator activity at rat mGlu5 receptor expressed in HEK293 cells assessed as potentiation of glutamate-induced calcium mobilization by fluorescence assay; format: functional, cell-based
T1 sequence (P31424 whole entry): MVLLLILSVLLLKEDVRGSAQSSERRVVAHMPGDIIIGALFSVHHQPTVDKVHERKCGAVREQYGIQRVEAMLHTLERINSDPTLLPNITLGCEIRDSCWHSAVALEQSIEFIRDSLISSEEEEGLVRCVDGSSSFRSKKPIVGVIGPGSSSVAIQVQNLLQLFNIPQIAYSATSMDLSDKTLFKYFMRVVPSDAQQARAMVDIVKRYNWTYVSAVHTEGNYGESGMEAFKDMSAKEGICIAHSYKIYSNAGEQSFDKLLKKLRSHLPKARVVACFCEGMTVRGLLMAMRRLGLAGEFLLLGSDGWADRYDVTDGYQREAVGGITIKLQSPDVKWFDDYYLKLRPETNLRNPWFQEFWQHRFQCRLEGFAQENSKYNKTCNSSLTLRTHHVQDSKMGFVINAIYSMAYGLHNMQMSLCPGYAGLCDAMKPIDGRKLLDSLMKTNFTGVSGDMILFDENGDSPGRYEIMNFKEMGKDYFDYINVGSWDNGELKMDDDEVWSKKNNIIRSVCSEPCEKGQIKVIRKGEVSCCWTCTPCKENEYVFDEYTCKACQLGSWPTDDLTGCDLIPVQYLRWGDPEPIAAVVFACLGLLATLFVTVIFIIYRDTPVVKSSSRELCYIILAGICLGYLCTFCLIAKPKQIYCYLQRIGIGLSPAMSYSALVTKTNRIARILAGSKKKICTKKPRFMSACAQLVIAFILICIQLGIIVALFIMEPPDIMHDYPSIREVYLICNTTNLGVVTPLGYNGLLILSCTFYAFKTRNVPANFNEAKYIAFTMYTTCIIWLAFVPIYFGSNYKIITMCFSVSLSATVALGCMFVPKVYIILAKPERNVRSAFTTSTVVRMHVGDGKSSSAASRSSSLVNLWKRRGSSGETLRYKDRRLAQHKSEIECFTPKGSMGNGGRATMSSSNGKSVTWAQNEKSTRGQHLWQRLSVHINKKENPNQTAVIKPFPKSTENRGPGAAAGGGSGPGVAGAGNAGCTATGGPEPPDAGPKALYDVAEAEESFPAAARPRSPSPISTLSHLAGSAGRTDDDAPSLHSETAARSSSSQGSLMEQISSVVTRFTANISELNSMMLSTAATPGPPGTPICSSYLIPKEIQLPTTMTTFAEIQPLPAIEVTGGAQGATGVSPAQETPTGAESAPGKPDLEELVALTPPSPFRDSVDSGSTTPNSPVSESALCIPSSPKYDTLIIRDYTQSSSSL
Outline: (§1)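 HEK293 cells stably expressing rat mGlu5, 15000 cells/well, grown overnight, loaded with 1 µM Fluo-4AM for 50 min at 37 °C in HBSS/20 mM HEPES/2.5 mM probenecid pH 7.4. Compound added, then an EC20 of glutamate 140 s later and an EC80 90–120 s after that. Fluorescence over basal normalized to maximal glutamate response (100 µM glutamate); compound at up to 30 µM; ≥3 independent determinations.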

[2] = target: Metabotropic glutamate receptor 5 (Rattus norvegicus) (UniProt P31424); assay: Positive allosteric modulator activity at rat mGlu5 receptor expressed in HEK293 cells assessed as potentiation of glutamate-induced calcium mobilization at 30 uM by fluorescence assay relative to glutamate; format: functional, cell-based; outline: as §1
Sequence of Metabotropic glutamate receptor 5 (Rattus norvegicus) (P31424 21-1203 limits assumed): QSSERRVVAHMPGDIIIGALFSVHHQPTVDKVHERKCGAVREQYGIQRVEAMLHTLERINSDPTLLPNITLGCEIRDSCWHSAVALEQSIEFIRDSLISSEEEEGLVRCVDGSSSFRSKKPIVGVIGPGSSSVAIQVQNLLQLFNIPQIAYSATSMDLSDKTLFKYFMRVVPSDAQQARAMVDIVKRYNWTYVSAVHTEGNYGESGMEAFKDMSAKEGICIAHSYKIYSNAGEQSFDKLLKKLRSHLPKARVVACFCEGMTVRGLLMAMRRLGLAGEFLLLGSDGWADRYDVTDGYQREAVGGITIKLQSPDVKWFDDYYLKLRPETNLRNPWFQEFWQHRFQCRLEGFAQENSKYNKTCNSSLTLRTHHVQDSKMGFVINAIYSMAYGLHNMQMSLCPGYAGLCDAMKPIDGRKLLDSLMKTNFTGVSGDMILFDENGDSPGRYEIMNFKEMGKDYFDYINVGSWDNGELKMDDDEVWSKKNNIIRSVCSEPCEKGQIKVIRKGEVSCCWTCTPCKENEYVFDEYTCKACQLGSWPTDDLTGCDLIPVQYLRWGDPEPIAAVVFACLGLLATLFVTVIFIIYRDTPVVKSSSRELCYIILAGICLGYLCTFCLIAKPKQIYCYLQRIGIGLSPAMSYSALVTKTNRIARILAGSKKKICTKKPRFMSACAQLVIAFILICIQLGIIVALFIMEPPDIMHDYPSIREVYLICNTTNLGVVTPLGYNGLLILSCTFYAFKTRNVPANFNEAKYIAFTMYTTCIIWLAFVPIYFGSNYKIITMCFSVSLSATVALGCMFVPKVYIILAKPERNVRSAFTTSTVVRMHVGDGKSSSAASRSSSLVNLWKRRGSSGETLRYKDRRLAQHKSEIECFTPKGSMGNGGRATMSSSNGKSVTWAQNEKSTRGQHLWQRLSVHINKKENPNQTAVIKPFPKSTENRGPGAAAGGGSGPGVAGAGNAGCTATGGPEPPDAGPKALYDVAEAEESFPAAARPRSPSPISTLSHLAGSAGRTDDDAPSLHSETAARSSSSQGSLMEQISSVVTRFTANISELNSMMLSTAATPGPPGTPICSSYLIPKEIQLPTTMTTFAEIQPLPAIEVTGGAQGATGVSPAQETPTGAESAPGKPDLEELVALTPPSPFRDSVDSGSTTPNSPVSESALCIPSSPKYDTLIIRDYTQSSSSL

Plasma [3] = assay: (§2) Fraction unbound in rat plasma; format: ADME, cell-free
Plasma [4] = assay: Fraction unbound in human plasma; format: ADME, cell-free
[5] = target: Metabotropic glutamate receptor 5 (Rattus norvegicus) (UniProt P31424); assay: Partial antagonist activity at rat mGlu5 receptor expressed in HEK293 cells relative to glutamate; format: cell-based
[6] = target: T1, Metabotropic glutamate receptor 5; assay: Partial antagonist activity at rat mGlu5 receptor expressed in HEK293 cells; format: cell-based
[7] = as §2; format: ADME, cell-free
[8] = target: Metabotropic glutamate receptor 3 (Rattus norvegicus) (UniProt P31422); assay: Negative allosteric modulator activity at rat mGlu3 receptor expressed in HEK293 cells assessed as negative cooperativity fold shift of glutamate concentration response curve for GIRK channel-mediated thallium flux at 10 uM treated 140s prior to glutamate challenge by fluorescence analysis; format: cell-based
Sequence of Metabotropic glutamate receptor 3 (Rattus norvegicus) (P31422 23-879 limits assumed): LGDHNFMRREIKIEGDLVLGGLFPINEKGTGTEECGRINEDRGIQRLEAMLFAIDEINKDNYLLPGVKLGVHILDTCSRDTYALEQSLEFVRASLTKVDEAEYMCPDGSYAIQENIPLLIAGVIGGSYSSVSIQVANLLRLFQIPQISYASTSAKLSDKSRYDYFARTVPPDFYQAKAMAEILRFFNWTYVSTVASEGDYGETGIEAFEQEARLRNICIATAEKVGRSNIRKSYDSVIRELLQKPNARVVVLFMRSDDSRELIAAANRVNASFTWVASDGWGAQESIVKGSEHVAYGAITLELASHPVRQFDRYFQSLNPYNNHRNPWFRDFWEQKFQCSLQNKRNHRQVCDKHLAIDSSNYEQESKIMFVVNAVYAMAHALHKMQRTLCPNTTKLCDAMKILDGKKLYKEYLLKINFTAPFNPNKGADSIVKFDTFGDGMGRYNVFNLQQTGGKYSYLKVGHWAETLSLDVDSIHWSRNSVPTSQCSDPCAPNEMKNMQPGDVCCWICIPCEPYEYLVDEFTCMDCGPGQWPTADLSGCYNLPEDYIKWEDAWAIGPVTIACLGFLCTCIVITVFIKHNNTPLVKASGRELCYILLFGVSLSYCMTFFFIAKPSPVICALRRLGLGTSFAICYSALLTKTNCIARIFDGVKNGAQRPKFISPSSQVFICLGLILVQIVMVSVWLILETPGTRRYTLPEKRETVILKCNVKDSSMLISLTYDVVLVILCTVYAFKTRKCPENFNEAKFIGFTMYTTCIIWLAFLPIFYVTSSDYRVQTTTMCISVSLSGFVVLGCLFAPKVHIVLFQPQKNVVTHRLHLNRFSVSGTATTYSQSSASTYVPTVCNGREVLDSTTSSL
Outline: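 HEK293-GIRK cells expressing rat mGlu2, 3, 4, 6, 7 or 8, 15000 cells/well. Vehicle or 10 µM compound added, then 140 s later a glutamate CRC (L-AP4 for mGlu7) in thallium buffer (12 mM thallium sulfate, 10 mM HEPES). Thallium flux through GIRK read by fluorescence.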

| SMILES | EC50 ([1]; read-out: EC50) | %max [2] | Activity [2] | also measured |
| --- | --- | --- | --- | --- |
| O=C1NCCc2nc(OCc3cccnc3)ccc21 |  |  | < 10% |  |
| C[C@@H](N1CCc2cc(COc3ccccc3)cnc2C1=O)C(C)(C)C |  |  | < 10% |  |
| CN1CCc2cc(COc3ccccc3)cnc2C1=O |  |  | < 10% |  |
| O=C1NCCc2nc(COc3cccc(F)c3)ccc21 | > 10000 nM | 34% |  |  |
| O=C(c1ccc(F)cc1)N1CCc2ncc(OCc3ccccc3)cc2C1 |  |  |  | Emin [5]: 53%; IC50 [6]: 7810 nM |
| O=C1c2ccc(COc3cccc(F)c3)nc2CCN1Cc1ccccc1 | > 10000 nM | 38% |  |  |
| O=C1NCCc2nc(OCc3ccccc3)ccc21 | 1030 nM | 54% |  | EC50 ([1]; read-out: pEC50 (converted)): 1050 nM |
| O=C1NCCc2nc(OCc3ccccc3Cl)ccc21 |  |  | < 10% |  |
| O=C(c1ccc(F)cc1)N1CCc2ncc(COc3ccc(F)cc3)cc2C1 | 1770 nM | 53% |  |  |
| O=C1NCCc2cc(COc3ccccc3)ncc21 |  |  | < 10% |  |
| O=C1c2ncc(COc3ccccc3)cc2CCN1c1ccc(F)cc1 | 538 nM | 81% |  | Fu (Plasma [3]): 0.11; fold change (FC) [8]: 0.3; Fu (Plasma [4]): 0.096 |
| O=C1c2ccc(COc3cccc(F)c3)nc2CCN1CC1CC1 | > 10000 nM | 33% |  |  |
| O=C(c1ccccc1)N1CCc2ncc(OCc3ccccc3)cc2C1 |  |  | < 10% |  |
| O=C1NCCc2cc(COc3ccccc3)cnc21 |  |  | < 10% |  |
| O=C1NCCc2nc(COc3ccccc3)ccc21 | > 10000 nM | 43% |  |  |
| O=C1NCCc2nc(OCc3ccc(Cl)cc3)ccc21 |  |  | < 10% |  |
| CCCCOc1ccc2c(n1)CCNC2=O |  |  | < 10% |  |
| O=C1NCCc2nc(OCc3ccccn3)ccc21 |  |  | < 10% |  |

Further lines, with some results ahead:

| EC50 ([1]; read-out: EC50) | %max [2] | Activity [2] | SMILES | also measured |
| --- | --- | --- | --- | --- |
| 444 nM | 36% |  | O=C1c2ccc(OCc3cccc(F)c3)nc2CCN1CC1CCC1 |  |
| 212 nM | 50% |  | O=C1c2ccc(OCc3cccc(F)c3)nc2CCN1c1ccc(F)cn1 | Fu (Plasma [3]): 0.025; Fu (Plasma [4]): 0.01 |
|  |  | < 10% | O=C(C1CC1)N1CCc2ncc(OCc3cccc(F)c3)cc2C1 |  |
| 2470 nM | 39% |  | CC1(CN2CCc3nc(OCc4cccc(F)c4)ccc3C2=O)COC1 |  |
| 640 nM | 69% |  | O=C(c1ccc(F)cc1)N1CCc2ncc(COc3ccccc3)cc2C1 |  |
|  |  | < 10% | CN1CCc2cc(COc3ccccc3)ncc2C1=O |  |
| 403 nM | 30% |  | O=C1c2cnc(COc3ccccc3)cc2CCN1c1ccc(F)cc1 |  |
|  |  | < 10% | CN1CCc2nc(OCc3cccc(F)c3)ccc2C1=O |  |
| 595 nM | 59% |  | O=C1c2ccc(COc3cccc(F)c3)nc2CCN1c1ccc(F)cn1 |  |
| 1170 nM | 68% |  | O=C1NCCc2nc(OCc3ccccc3F)ccc21 |  |
| 1150 nM | 38% |  | CC(C)CN1CCc2nc(COc3cccc(F)c3)ccc2C1=O |  |
|  |  | < 10% | O=C1c2ccc(OCc3cccc(F)c3)nc2CCN1CC1CC1 |  |
|  |  | < 10% | CN1CCc2nc(COc3cccc(F)c3)ccc2C1=O |  |
| 198 nM | 68% |  | O=C1c2ccc(COc3ccccc3)nc2CCN1c1ccc(F)cc1 | fraction unbound [7]: 0.036; Fu (Plasma [4]): 0.021 |
| 62 nM | 43% |  | O=C1NCCc2nc(OCc3cccc(Cl)c3)ccc21 |  |
| 118 nM | 38% |  | O=C1c2ccc(OCc3cccc(F)c3)nc2CCN1c1ccc(F)cc1 |  |
|  |  | < 10% | CCCCOc1ccc2c(n1)CCN(c1ccc(F)cc1F)C2=O |  |
|  |  | < 10% | CC(N1CCc2cc(COc3ccccc3)ncc2C1=O)C(C)(C)C (stereo not drawn) |  |
| 1090 nM | 69% |  | O=C(c1ccc(F)cc1)N1CCc2ncc(COc3cccc(F)c3)cc2C1 |  |
| 3170 nM | 36% |  | O=C1c2ccc(OCc3cccc(F)c3)nc2CCN1Cc1ccccc1 |  |
| 97 nM | 72% |  | O=C1c2ccc(COc3cccc(F)c3)nc2CCN1c1ccc(F)cc1 | Fu (Plasma [3]): 0.029; fold change (FC) [8]: 0.2; Fu (Plasma [4]): 0.014 |
|  |  | < 10% | CC(C)CN1CCc2nc(OCc3cccc(F)c3)ccc2C1=O |  |
| 1630 nM | 30% |  | O=C(c1cccc(F)c1)N1CCc2ncc(OCc3cccc(F)c3)cc2C1 |  |
|  |  | < 10% | O=C1c2ccc(OCc3ccccc3)nc2CCN1Cc1ccccn1 |  |
| 2760 nM | 23% |  | O=C1c2ccc(OCc3ccccc3)nc2CCN1Cc1ccccc1 |  |
